Compound activity deposited in PubChem BioAssay by several laboratories.
RanGTP-Impb inh = inhibitors of RanGTP-importin-beta interaction, primary screen, biochemical, FRET, CFP-Ran, YFP-importin-beta, homogeneous; Ran GTPase (GTP-bound) - importin-beta complex; cell-free CFP-Ran/YFP-importin-beta FRET ratio; inhibition, % (no concentration beside the values); hit rate 1.1% among 300,000;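 active means more than half of the replicate wells show a fall in the fluorescence ratio signal beyond about 16%, limit read from the data, passing the limit was not always enough; inconclusive means exactly half of the replicate wells pass the set limit; inactive means fewer than half of replicates pass the limit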;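 further: 0% = DMSO wells and 100% = Ran loaded with GDP instead of GTP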
MEX-5 binding = MEX-5 zinc finger RNA-binding disruptors – biochemical, C. elegans, fluorescence polarization, MLPCN library, primary screen; Zinc finger protein mex-5 (Caenorhabditis elegans), Q9XUB2; MEX-5/FITC-TCR2 RNA binding; stronger effect = lower value; activity score (negative = inhibition of binding), % at 10 µM; hit rate 0.38% among 300,000;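 active means inhibition past about -25% in most replicates, and total fluorescence under double the plate's negative control median, limit read from the data; inconclusive means replicates evenly split on the limit, or fluorescence at least double controls; inactive means too little inhibition in most replicates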;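 further: 0% = DMSO and -100% = 5 µM competing unlabeled TCR2 RNA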
Runt-SMMHC FRET = inhibitors of RUNX1 Runt–CBFb-SMMHC binding, primary screen, biochemical, FRET, Cerulean-Runt, Venus-CBFb-SMMHC, uHTS. hit rate 0.74% among 220,000. AID 1434, 2008. Cerulean-Runt/Venus-CBFb-SMMHC FRET ratio 530/480, 1 h. inhibition, % at 20 µM;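 active means mean inhibition across duplicate retests at 20 µM reaching about 50%, limit read from the data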;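 further: 0% = DMSO wells and 100% = wells with excess untagged CBFb-SMMHC; inhibitors lower the FRET ratio by blocking Runt binding to CBFb-SMMHC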
Runt-CBFb FRET = inhibitors of RUNX1 Runt–CBFb binding, primary screen, biochemical, FRET, Cerulean-Runt, Venus-CBFb, uHTS; Cerulean-Runt/Venus-CBFb FRET ratio 530/480, 1 h; inhibition, % at 20 µM; hit rate 0.46% among 220,000; AID 1496, 2009;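 active means inhibition over about 50% at 20 µM in the single-dose screen, limit read from the data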;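 further: 0% = DMSO wells and 100% = excess unlabeled CBFb competitor control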
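test system = Cerulean-tagged RUNX1 Runt domain (FRET donor) fusion protein | reagent = Venus-CBFb binding partner, 100 nM | incubation = protein complex preformed 1 h, compound exposure 1 h, room temperature, dark | detection = FRET fluorescence | read-out basis = loss of energy transfer signal | controls = 5 µM unlabeled CBFb as full-inhibition high control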
LANA-H2B inh = blockers of LANA interaction with H2A/H2B – biochemical, FP readout, HTS, primary screen; cell-free LANA-H2A/H2B peptide, fluorescence polarization; inhibition, % (concentration not given with the values); hit rate 0.6% among 320,000; AID 2629, 2010; in the data active means inhibition mostly above about 10%, no sharp cut-off; inactive means mostly below about 6.7%
Target sequence (Q9QR71 whole entry, looked up): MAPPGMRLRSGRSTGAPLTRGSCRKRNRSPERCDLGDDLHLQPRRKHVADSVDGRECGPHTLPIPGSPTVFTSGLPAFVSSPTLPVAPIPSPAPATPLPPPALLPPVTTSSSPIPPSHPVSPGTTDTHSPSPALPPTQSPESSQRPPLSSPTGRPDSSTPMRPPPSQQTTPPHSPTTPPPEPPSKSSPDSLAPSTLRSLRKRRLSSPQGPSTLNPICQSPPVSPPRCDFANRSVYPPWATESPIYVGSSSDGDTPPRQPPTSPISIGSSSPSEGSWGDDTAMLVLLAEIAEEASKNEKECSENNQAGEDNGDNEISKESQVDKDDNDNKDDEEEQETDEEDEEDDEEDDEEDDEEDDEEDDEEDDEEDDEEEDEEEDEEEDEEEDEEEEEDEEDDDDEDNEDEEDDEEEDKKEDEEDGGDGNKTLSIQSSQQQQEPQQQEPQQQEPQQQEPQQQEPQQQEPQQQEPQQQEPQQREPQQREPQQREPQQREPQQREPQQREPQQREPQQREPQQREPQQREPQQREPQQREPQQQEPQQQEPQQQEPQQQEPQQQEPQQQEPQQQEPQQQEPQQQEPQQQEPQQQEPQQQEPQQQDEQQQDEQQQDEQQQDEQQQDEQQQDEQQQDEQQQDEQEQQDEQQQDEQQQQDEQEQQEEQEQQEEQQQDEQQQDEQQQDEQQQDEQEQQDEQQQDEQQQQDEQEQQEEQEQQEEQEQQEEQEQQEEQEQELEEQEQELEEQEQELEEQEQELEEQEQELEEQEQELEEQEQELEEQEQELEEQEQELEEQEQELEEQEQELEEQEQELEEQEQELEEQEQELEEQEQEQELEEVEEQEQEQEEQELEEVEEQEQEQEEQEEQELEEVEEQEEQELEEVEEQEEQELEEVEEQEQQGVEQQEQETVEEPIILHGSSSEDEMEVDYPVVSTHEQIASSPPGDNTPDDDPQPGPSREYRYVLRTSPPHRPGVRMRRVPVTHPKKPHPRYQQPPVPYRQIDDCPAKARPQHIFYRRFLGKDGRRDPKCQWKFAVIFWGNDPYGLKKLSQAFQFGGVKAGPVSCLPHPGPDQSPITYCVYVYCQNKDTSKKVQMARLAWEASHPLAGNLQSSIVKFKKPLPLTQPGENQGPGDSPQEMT
EBV gp42 inh = Epstein-Barr virus gp42 inhibitors, primary screen, biochemical, uHTS, fluorescence polarization; inhibition, % (tested at 21.74 µM); Fluorescence polarization binding assay, mP read-out; hit rate 0.42% among 220,000; Glycoprotein 42 (Epstein-Barr virus (strain AG876)), Q1HVG2; AID 1085, 2008; in the data active means inhibition above about 50%
* marks the source's active call; other numbers are inactive results; ? = inconclusive; . = no result given; + = active, no number. An excerpt weighted towards active compounds, which were near 2.4% of everything screened.

SMILES | RanGTP-Impb inh | MEX-5 binding | Runt-SMMHC FRET | Runt-CBFb FRET | LANA-H2B inh | EBV gp42 inh
CCn1nc(C(=O)OCC(=O)c2c[nH]c3ccccc23)c2ccccc2c1=O | 6 | -16 | -3 | -4 | 9 | -12
C#CCOCCOCCOCCNc1nc(N2CCN(C(=O)Cn3cc(CC(C)O)nn3)CC2)nc(N2CCN(C(=O)[C@H](C)n3cc(CCCN=C(N)N)nn3)CC2)n1 (stereo partly drawn) | -2 | -3 | 0 | 3 | 0 | -18
O=C1/C(=C/C=C/c2ccccc2)Oc2c1ccc(O)c2CN1CCN(CCO)CC1 | -5 | -2 | -93 | -327 | -6 | -49
CCOC(=O)C(c1ccccc1)C(Nc1ccc(F)cc1)c1ccccn1 (stereo not drawn) | -1 | -2 | 1 | -3 | 21* | -6
Cc1ccnc(N2C(=O)OC(C)(C)C2(C)O)c1 (stereo not drawn) | 0 | 1 | 6 | 2 | 2 | -8
O=C(CCN1C(=O)C2CC=C(Cl)CC2C1=O)N1CCCCC1 (stereo not drawn) | ? | -41* | -58 | -18 | 4 | 13
O=c1c2ccccc2n(CC(O)CN2CCCCC2)c2ccccc12 (stereo not drawn) | 96* | 1 | 81* | 61* | -2 | -8
CCc1nn(-c2ccccc2)c2c1-c1cc(OC)c(OC)cc1C1(N2)C(=O)Nc2ccccc21 (stereo not drawn) | 31* | 2 | 0 | 0 | 0 | -8
CCCN(CCC)S(=O)(=O)c1ccc(C(=O)Nc2ccc(S(=O)(=O)Nc3nnc(CC)s3)cc2)cc1 | 1 | -1 | . | . | 0 | .
C/C(N)=C(/C#N)C(=O)CSc1nnc(Nc2ccccc2)s1 | 5 | -1 | 2 | 1 | 2 | 124*
CCOC(=O)c1sc(CS(=O)(=O)c2ccc(Cl)cc2)nc1C | 8 | 1 | -11 | 2 | -3 | -6
CC1(C)CC(=O)C2=C(C1)N(CCN1CCOCC1)C1=C(C(=O)CC(C)(C)C1)C2c1cccc(Cl)c1 | 111* | -2 | -21 | . | -1 | -12
Cc1c(Cl)cccc1Nc1ncccc1C(=O)OCC(O)CO (stereo not drawn) | 19* | 0 | -4 | 2 | -1 | -18
COc1ccc(CC2NCCC3=CC(=O)CCC32)cc1O (stereo not drawn) | 29* | -2 | . | . | -1 | .
CCN1CCC(NCCc2ccc(F)cc2)CC1 | -1 | 0 | . | . | -3 | .
COc1cc(NC(=O)COc2cc3oc(=O)cc(C)c3cc2Cl)cc(OC)c1OC | ? | 1 | . | . | 15* | .
CCN(CC(=O)Nc1c(F)cccc1F)C(=O)CCCc1nc2ccccc2c(=O)[nH]1 | 6 | -1 | . | . | 9.7* | .
Cc1sc2ncnc(SCC(=O)NC(=O)c3cccn3C)c2c1C | 0 | -3 | 1 | -2 | -1 | -1
C=CCOC(=O)c1cc(-c2ccc(/C=C3\C(=O)NC(=O)C(C#N)=C3C)o2)ccc1Cl | . | . | 0 | 18 | . | 57*
CC(=O)Nc1ccc(NC(=O)CSc2nnc(-c3ccco3)o2)cc1 | 3 | 0 | -2 | 0 | 20* | 2
O=C(NCC1CCN(c2ccc(S(=O)(=O)N3CCOCC3)cc2)CC1)c1cccc(Cl)c1 | 1 | 3 | -1 | 0 | -5 | -23
CNc1nc(-c2ccc(S(=O)(=O)N3CCCCC3)cc2)cs1 | . | . | . | . | 15* | .
O=C(CN(C(=O)c1csnn1)c1cccc(F)c1)NCc1ccc2c(c1)OCO2 | 5 | 1 | . | . | 1 | .
COCCC1CCCCN1C(=O)c1cccc(OC2CCN(S(C)(=O)=O)CC2)c1 (stereo not drawn) | 4 | 5 | . | . | 17* | .
Cc1ccc(Oc2nc3ccccn3c(=O)c2/C=C(\C#N)C(=O)NC2CCS(=O)(=O)C2)c(C)c1 (stereo not drawn) | ? | -2 | . | . | 2 | .
SMILES | RanGTP-Impb inh | MEX-5 binding | Runt-SMMHC FRET | Runt-CBFb FRET | LANA-H2B inh | EBV gp42 inh
c1ccc(Nc2ccccn2)nc1 | -1 | 0 | 2 | 0 | 8.3* | -5
CCNC(=O)/C(C#N)=C/c1c(N2CCCCCC2)nc2c(C)cccn2c1=O | 0 | 0 | . | . | -1 | .
N#C/C(=C\c1c(N2CCCCCC2)nc2ccccn2c1=O)C(N)=O | -3 | 1 | . | . | -4 | .
Cc1c2cc(O)c(=O)cc-2oc2cc(O)c(O)cc12 | -1 | ? | -168 | 1 | 114* | 129*
CCc1ccc(N2C(=O)CC(c3ccc(F)cc3)C3=C2COC3=O)cc1 (stereo not drawn) | 0 | 0 | 0 | -1 | -2 | -15
O=C(O)c1ccc(N/N=C/C=C/c2ccccc2)cc1 | 85* | 1 | 21 | 20 | 2 | 7
Cc1cc(F)ccc1NCC(=O)Nc1ccccc1Br | 1 | . | -6 | 1 | -2 | -21
CCN1C(=NCC(C)C)N[C@@H](c2cccc(C(F)(F)F)c2)C(C(=O)OC)=C1C | 0 | -1 | . | . | 13* | .
CN(C)Cc1c(O)ccc2cc(-c3nc4ccccc4n3C)c(=O)oc12 | 132* | -3 | . | . | -3 | .
COC(=O)[C@@H]1C[C@@H]2CC[C@@H](O)C[C@@H]2N1Cc1ccccc1OS(=O)(=O)c1ccc(C)cc1 | 6 | 3 | 1 | 1 | 0 | -29
CCOC(=S)NC(=O)c1sc2ccccc2c1Cl | 53* | -2 | 2 | 0 | -2 | -19
COc1ccccc1CNC(=O)c1c(N)n(CCCN2CCOCC2)c2nc3ccccc3nc12 | 126* | -2 | 38 | 3 | . | 9
CCOc1ccc(S(=O)(=O)Nc2cc(NS(=O)(=O)c3ccc(OCC)cc3)cc(C(=O)O)c2)cc1 | . | . | . | . | -8 | .
O=C1NC2=C(C(=O)CCC2)C(c2ccccc2Cl)N1 (stereo not drawn) | -5 | 1 | . | . | -1 | .
Cc1cccn2c(=O)c3cc(C#N)c(=O)n(Cc4cccnc4)c3nc12 | . | . | 41 | 79* | . | .
COC(=O)c1ccc(NC(=O)C(OC)c2ccccc2)cc1 (stereo not drawn) | 3 | -2 | -6 | 0 | -2 | -1
Cc1ccc(S(=O)(=O)N2CCCCC2CCNC(=O)C(=O)NCc2ccccc2C)cc1 (stereo not drawn) | 6 | -3 | . | . | -7 | .
